33 compounds from ChEMBL document CHEMBL1146334, “3D-Quantitative structure-activity relationships of synthetic antileishmanial ring-substituted ether phospholipids” (Bioorg Med Chem, 2007) can be followed below.

The test system of data set [1] is Leishmania donovani. Put plainly: Antileishmanial activity against Leishmania donovani LEM703 by MTT assay. The data set is classed as functional, organism-based. (Tetrazolium assays rely on reduction of a dye to a coloured formazan, in cell work by metabolically active cells.)
The test system of data set [2] is Leishmania infantum. Put plainly: Antileishmanial activity against Leishmania infantum LEM235 by MTT assay. The class given is functional, organism-based.
For data set [3], the system named is THP-1. Put plainly: Cytotoxicity against human THP1 cells after 72 hrs. The class given is functional, cell-based. The settings on record: THP-1, 72 h. The method, boiled down:
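THP1 cells at 1 × 10^6 cells/ml were exposed to test concentrations of 50 to 156 for 72 h. About 4 × 10^6 cells were then stained with PI (10 µg/ml) and SYBR-14 (0.1 mg/ml) in HEPES/NaCl/BSA buffer, pH 7.4, for 30 min at 37 °C. Flow cytometry used 488 nm excitation, analysed at least 10,000 cells, excluded autofluorescence and debris, and each experiment was repeated twice.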

Data set [4] in a line: Toxicity against red blood cells assessed as hemolytic activity. The data set is classed as cell-based, Erythrocyte. Conditions: human. Summed up:
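Human red cells from EDTA blood of healthy volunteers were washed thrice in PBS and mixed 1:1 with compound in PBS, 100 to 6.25, for 1 h at 37 °C. After centrifugation at 800g for 10 min, supernatant absorbance was read at 550 nm against 625 nm. % hemolysis = (A − A0)/(Amax − A0) × 100, with PBS as background and water as 100%. HC50 is the concentration giving 50% hemolysis.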

The structures appear in SMILES notation.

One may read the IC50 as the concentration needed to halve the response being measured. Read a low IC50 as greater potency in that assay. For the compound `C[N+](C)(C)CCOP(=O)([O-])OCCCCC=C1CCCCC1`, the concentration for half-maximal inhibition (IC50) in data set [1] and in data set [2] was more than 100 µM in each case.

The HC50 is the concentration giving 50% haemolysis. Consider `CCCCCCCCCCCCCCCC=C1CCC(OCCOP(=O)([O-])OCC[N+]2(C)CCOCC2)CC1` (stereo not given), for which the results for the IC50 in data set [1], in data set [3] and in data set [2] were 16.2 µM, 18.9 µM and 3.7 µM, respectively. In addition, the HC50 in data set [4] was more than 100 µM.

For `CCCCCCCCCCCCCCCC=C1CCC(OCCOP(=O)([O-])OCC[N+]2(C)CCCCC2)CC1` (stereo not given), the IC50 in data set [1] worked out at 22 µM; in data set [3], 25.7 µM; in data set [2], 6.5 µM. In addition, the HC50 in data set [4] is more than 100 µM.

In the case of `C[N+](C)(C)C1CCCC1OP(=O)([O-])OCCCCCCCCCCC=C1CCCCC1` (stereo not given), the IC50 in data set [1] was 8.56 µM; in data set [3] it was 30.7 µM; in data set [2] it was more than 100 µM. The HC50 in data set [4] amounted to 76.3 µM.

Turning to `C[N+](C)(C)CCOP(=O)([O-])OCCCCC=C1C2CC3CC(C2)CC1C3`, the values for the IC50 in data set [1], in data set [3] and in data set [2] were 4.99 µM, more than 500 µM and more than 100 µM, respectively. Further, the HC50 in data set [4] is more than 100 µM.

For `CCCCCCCCCCCC=C1CCC(OCCOP(=O)([O-])OCC[N+]2(C)CCOCC2)CC1` (stereo not given), the IC50 in data set [1] is 50.7 µM; in data set [2], 16.5 µM. In data set [4], the HC50 was more than 100 µM.

For the compound `C[N+]1(CCOP(=O)([O-])OCCCCC=C2CCCCC2)CCOCC1`, the IC50 in data set [1] and in data set [2] was more than 100 µM throughout.

For `C[N+]1(CCOP(=O)([O-])OCCCCCCCCCCC=C2CCCCC2)CCOCC1`, the IC50 in data set [1] was determined as 8.25 µM; in data set [2], 22.8 µM.

As to `CCCCCCCCCCCC=C1CCC(OCCOP(=O)([O-])OCC[N+]2(C)CCCCC2)CC1` (stereo not given), the IC50 in data set [1] is 22 µM; in data set [2], 23.1 µM.

Take `CCCCCCCCCCCC=C1CCC(OCCOP(=O)([O-])OCC[N+](C)(C)C)CC1` (stereo not given): the values for the IC50 in data set [1], in data set [3] and in data set [2] were 7.08 µM, 26 µM and 3.25 µM, respectively. Also, the concentration for 50% haemolysis (HC50) in data set [4] is 40.6 µM.

Take `C[N+](C)(C)CCOP(=O)([O-])OCCOC1CCCCC1`: the IC50 in data set [1] and in data set [2] was more than 100 µM in each case.

As to `C[N+](C)(C)CCOP(=O)([O-])OCCCCCCCCCCCC1CCCCC1`, the IC50 in data set [1] came to 10.3 µM; in data set [3], 35.5 µM; in data set [2], 8.4 µM. For the same compound, the HC50 in data set [4] is more than 100 µM.

As to `C[N+]1(CCOP(=O)([O-])OCCCCCCCCCCC=C2C3CC4CC(C3)CC2C4)CCOCC1`, the IC50 in data set [1] was 5.09 µM; in data set [3], 37.4 µM; in data set [2], 6.64 µM. The HC50 in data set [4] was more than 100 µM.

Turning to `C[N+]1(CCOP(=O)([O-])OCCCCC=C2C3CC4CC(C3)CC2C4)CCOCC1`, the half-inhibitory concentration (IC50) in data set [1] is 46.9 µM; in data set [2] it was more than 100 µM.

Turning to `C[N+](C)(C)CCOP(=O)([O-])OCCCCCCCCCCC=C1CCCCC1`, the 50% inhibitory concentration (IC50) in data set [1] is 2.4 µM; in data set [3], 31.3 µM; in data set [2], 5.2 µM. Further, the HC50 in data set [4] was determined as 68.3 µM.

Consider `C[N+]1(CCOP(=O)([O-])OCCCCCCCCCCC=C2C3CC4CC(C3)CC2C4)CCCCC1`, for which the half-maximal inhibitory concentration (IC50) in data set [1] is 5.41 µM; in data set [3], 169 µM; in data set [2], 22.6 µM. Moreover, in data set [4], the HC50 is more than 100 µM.

Turning to `CCCCCCCCCCCCCCCCOP(=O)([O-])OCC[N+](C)(C)C` [MILTEFOSINE], the HC50 in data set [4] was 38.3 µM.

Regarding `CCCCCCCCCCCCCC=C1CCC(OCCOP(=O)([O-])OCC[N+]2(C)CCOCC2)CC1` (stereo not given), the values for the concentration for half-maximal inhibition (IC50) in data set [1], in data set [3] and in data set [2] were 38.6 µM, 20.4 µM and 15.5 µM, respectively. In data set [4], the HC50 is 58.8 µM.

On to `C[N+](C)(C)CCOP(=O)([O-])OCCCCCCCCCCCC1C2CC3CC(C2)CC1C3` (stereo not given), for which the IC50 in data set [1] came to 2.88 µM; in data set [3], 169 µM; in data set [2] it was 5.97 µM. The HC50 in data set [4] was more than 100 µM.

For `CCCCCCCCCCCCC1CCC(OCCOP(=O)([O-])OCC[N+](C)(C)C)CC1` (stereo not given), the IC50 in data set [1] was determined as 9.49 µM; in data set [3] it was 22.2 µM; in data set [2], 5.65 µM. Also, the HC50 in data set [4] worked out at 75.7 µM.

As for `C[N+]1(CCOP(=O)([O-])OCCOC2CCCCC2)CCCCC1`, the half-maximal inhibitory concentration (IC50) in data set [1] and in data set [2] was more than 100 µM in each case.

Regarding `C[N+](C)(C)CCOP(=O)([O-])OCCCCCCCCCCC=C1C2CC3CC(C2)CC1C3`, the IC50 in data set [1] was 3.16 µM; in data set [3], 59.5 µM; in data set [2] it was 6.75 µM. Also, the HC50 in data set [4] was more than 100 µM.

In the case of `CCCCCCCCCCCCCC=C1CCC(OCCOP(=O)([O-])OCC[N+]2(C)CCCCC2)CC1` (stereo not given), the IC50 in data set [1] was found to be 29.7 µM; in data set [3], 65 µM; in data set [2], 11.4 µM. Moreover, in data set [4], the 50% haemolytic concentration (HC50) is more than 100 µM.

`C[N+](C)(C)C1CCCCC1OP(=O)([O-])OCCCCCCCCCCC=C1CCCCC1` (stereo not given): the half-maximal inhibitory concentration (IC50) in data set [1] is 26.3 µM; in data set [2], more than 100 µM. Moreover, the HC50 in data set [4] was 59.8 µM.

In the case of `CCCCCCCCCCCCCC=C1CCC(OCCOP(=O)([O-])OCC[N+](C)(C)C)CC1` (stereo not given), the IC50 in data set [1] is 3.91 µM; in data set [3] it was 20.2 µM; in data set [2], 5.25 µM. Moreover, the HC50 in data set [4] is more than 100 µM.

Turning to `C[N+](C)(C)C1CCCC1OP(=O)([O-])OCCCCCCCCCCC=C1C2CC3CC(C2)CC1C3` (stereo not given), the IC50 amounted to 3.92 µM in data set [1], 75 µM in data set [3] and 38 µM in data set [2]. In addition, in data set [4], the HC50 is more than 100 µM.

For the compound `C[N+](C)(C)C1CCCCC1OP(=O)([O-])OCCCCCCCCCCC=C1C2CC3CC(C2)CC1C3` (stereo not given), the IC50 is 16.6 µM in data set [1], 39.7 µM in data set [3] and more than 100 µM in data set [2]. Also, the HC50 in data set [4] came to 66.6 µM.

`C[N+]1(CCOP(=O)([O-])OCCCCCCCCCCC=C2CCCCC2)CCCCC1`: the values for the IC50 in data set [1] and in data set [2] were 8.7 µM and 47.6 µM, respectively. For the same compound, in data set [4], the HC50 is more than 100 µM.

Regarding `CCCCCCCCCCCCCCCC=C1CCC(OCCOP(=O)([O-])OCC[N+](C)(C)C)CC1` (stereo not given), the IC50 in data set [1] amounted to 45.1 µM; in data set [2], 21.2 µM. In addition, the HC50 in data set [4] is more than 100 µM.

Regarding `C[N+]1(CCOP(=O)([O-])OCCCCC=C2C3CC4CC(C3)CC2C4)CCCCC1`, the IC50 in data set [1] and in data set [2] was more than 100 µM in each case.

`C[N+]1(CCOP(=O)([O-])OCCOC2CCCCC2)CCOCC1`: the IC50 in data set [1] and in data set [2] was more than 100 µM in each case.

With `C[N+](C)(C)CCOP(=O)([O-])OCCCCCC1C2CC3CC(C2)CC1C3` (stereo not given), the IC50 is 4.02 µM in data set [1], 59.5 µM in data set [3] and more than 100 µM in data set [2]. For the same compound, the HC50 in data set [4] is more than 100 µM.

In the case of `C[N+]1(CCOP(=O)([O-])OCCCCC=C2CCCCC2)CCCCC1`, the IC50 in data set [1] and in data set [2] was more than 100 µM each time.
